According to ChEMBL document CHEMBL1649560, “Beta-lactamase-mediated beta-lactam resistance in Campylobacter species: prevalence of Cj0299 (bla OXA-61) and evidence for a novel beta-Lactamase in C. jejuni” (2009):
≈ marks a conversion by molar mass, not a printed value.

What was measured:
Assay type in all cases: functional
[1] = system: Campylobacter jejuni; test: Antibacterial activity against bla gene-negative and nitrocefin reaction-positive beta-lactamase harboring Campylobacter jejuni isolate P854 by NCCLS agar doubling dilution method
In short: (§1)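 MICs of β-lactams by agar doubling dilution following the NCCLS (CLSI) Campylobacter Working Group procedure, with C. jejuni NCTC 11168 and C. coli NCTC 11366 as controls. Isolates were from UK poultry flocks. β-Lactamase status was set by Cj0299 PCR (281-bp amplimer) and by a nitrocefin colour change of sonicated lysate within 5 min, or within 30 min on repeat.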

[2] = system: Campylobacter jejuni; test: Antibacterial activity against bla gene-positive and nitrocefin reaction-positive beta-lactamase harboring Campylobacter jejuni isolate P338 by NCCLS agar doubling dilution method
In short: (§2)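 MICs by agar doubling dilution per the NCCLS (now CLSI) Campylobacter Working Group method. Isolates came from UK chicken flocks (feces, ceca or farm environment), 2000–2006. C. jejuni NCTC 11168 and C. coli NCTC 11366 served as control strains. The ampicillin resistance cutoff was 8 μg/ml; BSAC/CLSI Enterobacteriaceae guidelines were used for other agents.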

[3] = system: Campylobacter jejuni; test: Antibacterial activity against bla gene-positive and nitrocefin reaction-positive beta-lactamase harboring Campylobacter jejuni isolate P285 by NCCLS agar doubling dilution method; in short: as §2
[4] = system: Campylobacter jejuni; test: Antibacterial activity against bla gene-positive and nitrocefin reaction-positive beta-lactamase harboring Campylobacter jejuni isolate P305 by NCCLS agar doubling dilution method; in short: as §2
[5] = system: Campylobacter jejuni; test: Antibacterial activity against bla gene-positive and nitrocefin reaction-positive beta-lactamase harboring Campylobacter jejuni isolate P316 by NCCLS agar doubling dilution method; in short: as §2
[6] = system: Campylobacter jejuni; test: Antibacterial activity against bla gene-positive and nitrocefin reaction-positive beta-lactamase harboring Campylobacter jejuni isolate P1730 by NCCLS agar doubling dilution method; in short: as §2
[7] = system: Campylobacter jejuni; test: Antibacterial activity against bla gene-positive and nitrocefin reaction-positive beta-lactamase harboring Campylobacter jejuni isolate P1093 by NCCLS agar doubling dilution method; in short: as §1
[8] = system: Campylobacter jejuni; test: Antibacterial activity against bla gene-positive and nitrocefin reaction-positive beta-lactamase harboring Campylobacter jejuni isolate P1650 by NCCLS agar doubling dilution method; in short: as §1
[9] = system: Campylobacter jejuni; test: Antibacterial activity against bla gene-negative and nitrocefin reaction-negative beta-lactamase harboring Campylobacter jejuni isolate P1962 by NCCLS agar doubling dilution method; in short: as §1
[10] = system: Campylobacter coli; test: Antibacterial activity against Campylobacter coli by NCCLS agar doubling dilution method
In short: (§3)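 MICs by agar doubling dilution following the NCCLS (CLSI) Campylobacter Working Group procedure, applied to ampicillin- and amoxicillin-resistant isolates from UK chicken flocks (2000–2006). C. jejuni NCTC 11168 and C. coli NCTC 11366 served as control strains. Resistance was called at an ampicillin cutoff of 8 μg/ml. Other agents were judged against Enterobacteriaceae guidelines (BSAC, CLSI).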

[11] = system: Campylobacter jejuni; test: Antibacterial activity against Campylobacter jejuni by NCCLS agar doubling dilution method; in short: as §3
[12] = system: Campylobacter jejuni; test: Antibacterial activity against bla gene-positive and nitrocefin reaction-negative beta-lactamase harboring Campylobacter jejuni isolate P1698 by NCCLS agar doubling dilution method; in short: as §1
[13] = system: Campylobacter coli; test: Antibacterial activity against bla gene-positive and nitrocefin reaction-positive beta-lactamase harboring Campylobacter coli isolate P321 by NCCLS agar doubling dilution method; in short: as §1
[14] = system: Campylobacter coli; test: Antibacterial activity against bla-positive and beta-lactamase-weakly positive Campylobacter coli isolate P1627 by NCCLS agar doubling dilution method; in short: as §2
[15] = system: Campylobacter jejuni; test: Antibacterial activity against bla gene-positive and nitrocefin reaction-positive beta-lactamase harboring Campylobacter jejuni isolate P286 by NCCLS agar doubling dilution method; in short: as §2
[16] = system: Campylobacter jejuni; test: Antibacterial activity against bla gene-positive and nitrocefin reaction-positive beta-lactamase harboring Campylobacter jejuni isolate P790 by NCCLS agar doubling dilution method; in short: as §2
[17] = system: Campylobacter jejuni; test: Antibacterial activity against bla gene-negative and nitrocefin reaction-negative beta-lactamase harboring Campylobacter jejuni isolate P835 by NCCLS agar doubling dilution method; in short: as §1
[18] = system: Campylobacter jejuni; test: Antibacterial activity against bla gene-positive and nitrocefin reaction-negative beta-lactamase harboring Campylobacter jejuni isolate P1699 by NCCLS agar doubling dilution method; in short: as §1
[19] = system: Campylobacter jejuni; test: Antibacterial activity against bla gene-positive and nitrocefin reaction-negative beta-lactamase harboring Campylobacter jejuni NCTC 11168 by NCCLS agar doubling dilution method; in short: as §1
[20] = system: Campylobacter jejuni; test: Antibacterial activity against bla gene-negative and nitrocefin reaction-negative beta-lactamase harboring Campylobacter jejuni isolate P850 by NCCLS agar doubling dilution method; in short: as §1
[21] = system: Campylobacter jejuni; test: Antibacterial activity against bla gene-positive and nitrocefin reaction-positive beta-lactamase harboring Campylobacter jejuni isolate P1618 by NCCLS agar doubling dilution method; in short: as §1
[22] = system: Campylobacter coli; test: Antibacterial activity against bla gene-positive and nitrocefin reaction-positive beta-lactamase harboring Campylobacter coli isolate P1826 by NCCLS agar doubling dilution method; in short: as §1
[23] = system: Campylobacter jejuni; test: Antibacterial activity against bla gene-negative and nitrocefin reaction-positive beta-lactamase harboring Campylobacter jejuni isolate P843 by NCCLS agar doubling dilution method; in short: as §1
[24] = system: Campylobacter jejuni; test: Antibacterial activity against Campylobacter jejuni isolate P338 harboring blaOXA-61::cat gene by NCCLS agar doubling dilution method
In short: (§4)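 Agar doubling dilution MICs (NCCLS/CLSI Campylobacter Working Group method) against Cj0299-inactivated mutants. Mutants were made by transforming the C. jejuni isolate with pCI and selecting on Mueller-Hinton agar with 10 μg/ml chloramphenicol for 3–5 days. Chromosomal insertion was confirmed by PCR with Cj0299 and cat primers.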

[25] = system: Campylobacter jejuni; test: Antibacterial activity against Campylobacter jejuni isolate P270 harboring blaOXA-61::cat gene by NCCLS agar doubling dilution method
[26] = system: Campylobacter jejuni; test: Antibacterial activity against Campylobacter jejuni isolate P1093 harboring blaOXA-61::cat gene by NCCLS agar doubling dilution method; in short: as §4

Compound | MIC [1] [µg/mL] | MIC [2] [µg/mL] | MIC [3] [µg/mL] | MIC [4] [µg/mL] | MIC [5] [µg/mL] | MIC [6] [µg/mL] | MIC [8] [µg/mL] | MIC [9] [µg/mL] | MIC50 [10] [µg/mL] | MIC90 [10] [µg/mL] | MIC50 [11] [µg/mL] | MIC90 [11] [µg/mL] | MIC [12] [µg/mL] | MIC [13] [µg/mL] | MIC [14] [µg/mL] | MIC [15] [µg/mL] | MIC [16] [µg/mL] | MIC [17] [µg/mL] | MIC [18] [µg/mL] | MIC [19] [µg/mL] | also measured
CC1(C)S[C@@H]2[C@H](NC(=O)[C@H](N)c3ccc(O)cc3)C(=O)N2[C@H]1C(=O)O [AMOXICILLIN] | 128 (≈ 350 µM) | 64 (≈ 175 µM) | 64 (≈ 175 µM) | 64 (≈ 175 µM) | 32 (≈ 87.6 µM) | 64 (≈ 175 µM) | 64 (≈ 175 µM) | 2 (≈ 5.47 µM) | 128 (≈ 350 µM) | > 128 | 64 (≈ 175 µM) | 128 (≈ 350 µM) | 128 (≈ 350 µM) | 64 (≈ 175 µM) | 8 (≈ 21.9 µM) | 64 (≈ 175 µM) | 64 (≈ 175 µM) | 0.25 (≈ 0.684 µM) | 64 (≈ 175 µM) | 4 (≈ 10.9 µM) | MIC [7]: 64 µg/mL (≈ 175 µM); MIC [20]: 1 µg/mL (≈ 2.74 µM); MIC [21]: 64 µg/mL (≈ 175 µM); MIC [22]: 128 µg/mL (≈ 350 µM); MIC [23]: 64 µg/mL (≈ 175 µM)
C[C@H]1[C@H](NC(=O)/C(=N\OC(C)(C)C(=O)O)c2csc(N)n2)C(=O)N1S(=O)(=O)O [AZTREONAM] | 4 (≈ 9.19 µM) | 128 (≈ 294 µM) | > 128 | > 128 | > 128 | 32 (≈ 73.5 µM) | 128 (≈ 294 µM) | 4 (≈ 9.19 µM) | 64 (≈ 147 µM) | > 128 | 64 (≈ 147 µM) | > 128 | 128 (≈ 294 µM) | > 128 | > 128 | > 128 | > 128 | 128 (≈ 294 µM) | < 1 | 64 (≈ 147 µM) | MIC [20]: > 32 µg/mL; MIC [21]: 64 µg/mL (≈ 147 µM); MIC [22]: 32 µg/mL (≈ 73.5 µM); MIC [23]: > 128 µg/mL
CC1(C)S[C@@H]2[C@H](NC(=O)C(C(=O)O)c3ccccc3)C(=O)N2[C@H]1C(=O)O (some centres undefined) [CARBENICILLIN] | > 256 | 128 (≈ 338 µM) | 256 (≈ 677 µM) | > 256 | 128 (≈ 338 µM) | 128 (≈ 338 µM) | 64 (≈ 169 µM) | < 16 | 128 (≈ 338 µM) | 256 (≈ 677 µM) | 128 (≈ 338 µM) | 256 (≈ 677 µM) | 32 (≈ 84.6 µM) | 256 (≈ 677 µM) | 32 (≈ 84.6 µM) | 256 (≈ 677 µM) | 256 (≈ 677 µM) | 8 (≈ 21.1 µM) | 64 (≈ 169 µM) | 16 (≈ 42.3 µM) | MIC [24]: 8 µg/mL (≈ 21.1 µM); MIC [7]: 256 µg/mL (≈ 677 µM); MIC [25]: 4 µg/mL (≈ 10.6 µM); MIC [26]: 16 µg/mL (≈ 42.3 µM); MIC [20]: 256 µg/mL (≈ 677 µM); MIC [21]: 128 µg/mL (≈ 338 µM); MIC [22]: 128 µg/mL (≈ 338 µM); MIC [23]: < 16 µg/mL
Cn1nnnc1SCC1=C(C(=O)O)N2C(=O)[C@@H](NC(=O)[C@H](O)c3ccccc3)[C@H]2SC1 [CEFAMANDOLE] | – | – | – | – | – | – | – | – | > 256 | > 256 | > 256 | > 256 | – | – | – | – | – | – | – | – | –
CO/N=C(\C(=O)N[C@@H]1C(=O)N2C(C(=O)O)=C(COC(C)=O)CS[C@H]12)c1csc(N)n1 [CEFOTAXIME] | 4 (≈ 8.78 µM) | 8 (≈ 17.6 µM) | 8 (≈ 17.6 µM) | 4 (≈ 8.78 µM) | 4 (≈ 8.78 µM) | 4 (≈ 8.78 µM) | 4 (≈ 8.78 µM) | 1 (≈ 2.2 µM) | 4 (≈ 8.78 µM) | 8 (≈ 17.6 µM) | 4 (≈ 8.78 µM) | 8 (≈ 17.6 µM) | 4 (≈ 8.78 µM) | 4 (≈ 8.78 µM) | 4 (≈ 8.78 µM) | 8 (≈ 17.6 µM) | 4 (≈ 8.78 µM) | 4 (≈ 8.78 µM) | 4 (≈ 8.78 µM) | 2 (≈ 4.39 µM) | MIC [24]: 8 µg/mL (≈ 17.6 µM); MIC [7]: 8 µg/mL (≈ 17.6 µM); MIC [25]: 2 µg/mL (≈ 4.39 µM); MIC [26]: 4 µg/mL (≈ 8.78 µM); MIC [20]: 8 µg/mL (≈ 17.6 µM); MIC [21]: 16 µg/mL (≈ 35.1 µM); MIC [22]: 2 µg/mL (≈ 4.39 µM); MIC [23]: 4 µg/mL (≈ 8.78 µM)
